Screening results as filed in PubChem BioAssay.
A selection: hits, their analogues and other compounds. The true share with any hit is near 4.5%.
TAAR1 agonist = agonists of human TAAR1; Q96RJ0; AID 624467; CHO RD-HGA16 TAAR1, Fluo-8 calcium fluorescence; vehicle wells 0%, saturating PEA agonist 100%; actives 0.99% (n = 360,000); activation, % at 3 µM;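 active = activation above the mean activation of all test compounds in the run plus 3 SD, cut at about 38% in these data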
Target sequence (Q96RJ0 whole entry, looked up): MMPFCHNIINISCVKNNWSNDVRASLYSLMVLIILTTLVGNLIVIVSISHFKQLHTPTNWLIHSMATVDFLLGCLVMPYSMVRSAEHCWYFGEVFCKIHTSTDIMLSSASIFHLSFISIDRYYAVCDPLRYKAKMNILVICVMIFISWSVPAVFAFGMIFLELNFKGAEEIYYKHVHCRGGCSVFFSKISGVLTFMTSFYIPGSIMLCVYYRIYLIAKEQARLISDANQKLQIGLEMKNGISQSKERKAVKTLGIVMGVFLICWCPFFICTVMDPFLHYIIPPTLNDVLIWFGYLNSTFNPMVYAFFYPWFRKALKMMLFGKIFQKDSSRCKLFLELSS
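Assay system – CHO-derived RD-HGA16 cells with stable Gα16 and human TAAR1 · Compound dosing – one-point dosing at 3 µM (nominal) · Incubation – 17-24 h seeding, 75 min 37 °C dye, 30 min RT · Measured by – kinetic Fluo-8 calcium fluorescence · Control set – DMSO vehicle as 0%, PEA at EC100 as 100% · Repeats – single well for each compound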
OX1R antag-1 = antagonists of human orexin 1 receptor (OX1R); actives 1.8% (n = 330,000); O43613; inhibition, % at 6.6 µM; OX1R-expressing cells, FRET antagonist read-out; in the data active = inhibition mostly above about 38%, no sharp cut-off; inactive = mostly below about 40%;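 note: 0% = agonist challenge alone and 100% = reference antagonist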
CHO parental Ca = counter-screen for OX1R antagonists: effect in parental CHO cells; parental CHO-K1, ATP-induced calcium, Fluo-8 fluorescence; inhibition, % at 5.6 µM; actives 0.63% (n = 330,000); AID 463079;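 active = inhibition above that plate's mean sample inhibition plus 3 SD, cut at about 26% in these data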;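 note: 0% = ATP-challenged DMSO wells and 100% = DMSO wells without ATP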
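Material: parental CHO cells / Compound: single nominal dose of 5.6 µM per compound / Signal: Fluo-8 fluorescence / Replicates: singlicate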
OX1R antag-2 = blocks the human orexin 1 receptor | O43613 | CHO/OX1R cells, Fluo-8 calcium fluorescence, orexin A | inhibition, % at 5 µM | actives 0.43% (n = 330,000) | AID 434989;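 active = inhibition above its plate's threshold, mean inhibition of all tested compounds on the plate plus 3 SD, cut at about 37% in these data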;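 note: 0% = orexin A challenge wells and 100% = SB-334867-A antagonist wells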
GPR7 antagonist = blocks human GPR7 receptor signaling | GPR7-expressing cells, fluorescence antagonist assay | inhibition, % at 4.4 µM | actives 1.1% (n = 290,000) | AID 1861; in the data active = inhibition above about 16%, passing the limit was not always enough;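 note: cells stimulated with the agonist NPW; 0% = agonist with vehicle and 100% = vehicle without agonist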
TAAR1 antag = human TAAR1 antagonism; Q96RJ0; CHO RD-HGA16 TAAR1, Fluo-8 calcium fluorescence, antagonist; inhibition, % at 3 µM; actives 1.5% (n = 360,000); AID 624466;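 active = inhibition above a per-plate cutoff, the mean inhibition of test compounds on that plate plus 3 SD, cut at about 49% in these data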;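 note: 0% = DMSO plus EC80 beta-PEA response and 100% = DMSO alone without agonist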
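Test system – hTAAR1-expressing CHO RD-HGA16 cells, Gα16-coupled · Reagent – β-PEA at EC80 concentration, post-compound challenge · Compound dosing – 3 µM, single point · Timing – 140 s kinetic read after compound, 140 s after agonist · Detection – Fluo-8 intracellular calcium dye fluorescence, real-time kinetic reads · Control set – DMSO and EC80 PEA controls · Repeats – n of 1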
* hit, by the source's call; · = no result given.

SMILES	TAAR1 agonist	OX1R antag-1	CHO parental Ca	OX1R antag-2	GPR7 antagonist	TAAR1 antag
CSCCC(NS(=O)(=O)c1ccc(Cl)cc1)C(=O)N1CCN(c2ccccc2)CC1 (centres undefined)	1	·	·	·	·	1
CCN(CC)S(=O)(=O)c1cccc(NC(=O)COC(=O)c2[nH]c(C)c(C(C)=O)c2C)c1	17	·	·	·	·	55*
CN(CCOc1ccccc1)CC(=O)Nc1cc([N+](=O)[O-])ccc1Cl	-3	62*	-4	-19	-4	14
Cc1cccc(C(C)C)c1NS(=O)(=O)c1cn(C)nc1C	1	33	-3	-8	-8	-7
Cc1ccc2nc(-c3cccc(SC4CCCCC4)c3)c(NC3CCCCC3)n2c1	5	3	-20	-15	·	-4
CSc1ccc(CN2CCC(CO)(Cc3ccc(Cl)cc3)CC2)cc1	31	-83	-13	-16	30*	10
COc1ccccc1NS(=O)(=O)c1ccc(C)c(C(=O)NCC2(N(C)C)CCCCC2)c1	4	-1	-18	-9	·	-5
O=c1[nH]c(C2CCN(S(=O)(=O)c3cccc(Cl)c3)CC2)nc2c1nnn2Cc1ccccc1	3	·	·	·	11	-10
O=C(Nc1cccc(C(F)(F)F)c1)c1scc2c1OCCO2	2	15	43*	-7	-6	7
N=c1c(C(=O)NCc2ccco2)cc2c(=O)n3ccccc3nc2n1CC1CCCO1 (centres undefined)	9	49*	-13	-23	-3	3
COc1ccc(NC(=O)CN(C)C(=O)CCc2nc3cc(S(=O)(=O)N4CCOCC4)ccc3n2C)cc1	1	5	-8	-17	·	-11
COc1ccc(-n2nc(C(=O)NCC(=O)N3CCN(c4ccccc4OC)CC3)c3ccccc3c2=O)cc1OC	13	15	-7	-1	0	52*
CSC1=NSC2=NC(=O)/C(=C\c3coc4ccccc4c3=O)C(=N)N12	383*	23	15	15	-1	107*
S=C(NCCCCN(Cc1ccc(Cl)cc1)c1ccc(Br)cn1)NCCCc1cnc[nH]1	38*	·	·	·	·	31
CC(C)=CCc1c(O)cc2oc3c(CC=C(C)C)c(O)c(O)c(CC=C(C)C)c3c(=O)c2c1O	4	37	-15	6	·	58*
COc1ccc(CNC(=O)c2cccc(S(=O)(=O)N3CCN(c4ccc(F)cc4)CC3)c2)cc1	8	·	·	·	·	5
COc1ccc(S(=O)(=O)NCCc2ccc(F)cc2)cc1	-1	12	1	-13	-5	-6
COc1ccc(C(=O)Nc2ccc(N3CCCC3)cc2)cc1	0	30	-5	-2	-4	-9
COc1ccc(C(=O)N/C(=C\c2cn(C)c3ccccc23)C(=O)NCCCn2ccnc2)cc1OC	2	6	-9	-13	-1	-8
COc1ccc2c(c1)c1nnc(SCC(=O)NC3CC3)nc1n2C	-2	85*	-10	-11	-7	6
CCCCC(CC)CN=C(N)NC(N)=NCCCCCCN=C(N)NC(N)=NCC(CC)CCCC (centres undefined)	·	34	84*	79*	·	·
COCC1CCCN(C(=O)c2cc(COc3ccc4ncccc4c3)on2)C1 (centres undefined)	8	27	54*	18	11	-17
Cc1ccc(C)c(C(=O)OCC(=O)Nc2cccc(S(=O)(=O)N3CCCCC3)c2)c1	4	8	15	54*	·	35
O=c1nc2n(c3ccc([N+](=O)[O-])cc13)CCCCC2	6	59*	-3	0	-3	0
Cc1ccc(Cn2c(CCNc3nc(-c4ccc(Cl)c([N+](=O)[O-])c4)cs3)nc3cc(C(=O)NCCCO)ccc32)cc1	8	6	-2	16	·	55*
O=C(Nc1cccc(Cl)c1)Nc1nccs1	31	18	-4	-4	14	4
CCN(C(=O)COC(=O)CCCOc1ccc(Cl)cc1C)c1c(N)n(Cc2ccccc2)c(=O)[nH]c1=O	4	·	·	·	·	9
